The results in this text go back to ChEMBL document CHEMBL2163267, “Novel N-linked aminopiperidine inhibitors of bacterial topoisomerase type II with reduced pK(a): antibacterial agents with an improved safety profile” (J Med Chem, 2012).

Data set [1] in a line: Dissociation constant, pKa of the compound by pH metric assay. In kind it is physicochemical. The method, boiled down: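 pH-metric titration on an automated titrator, run in triplicate. Accuracy about 0.02 log units.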
The nature of data set [2]: Half life in Beagle dog at 10 mg/kg, iv administered as infusion and po. On the set-up: dose 10 mg/kg, route oral. In kind it is ADME, organism-based, Canis lupus familiaris. To be noted: in vivo.
Data set [3] is described as follows: AUC in Beagle dog at 10 mg/kg, iv administered as infusion. In kind it is ADME, organism-based, Canis lupus familiaris. On the set-up: dose 10 mg/kg, route intravenous. The settings on record: plasma. The method, boiled down: (§1)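 Single iv dose (3 mg/kg bolus, or 10 mg/kg infusion, per line). Rats in groups of three, bolus via cannulated jugular vein. Male beagle dogs (n = 3), iv as 15 min infusion, sampled 0 to 24 h. Serial whole-blood samples taken at time intervals. Plasma levels measured by LC-MS/MS. Parameters estimated by non-compartmental analysis.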

For data set [4], the system named is Staphylococcus aureus. The data set is described as follows: Antibacterial activity against methicillin-susceptible Staphylococcus aureus after 18 to 24 hrs by CLSI broth microdilution method. In kind it is functional. For orientation: Dilution methods test growth across graded concentrations, often in twofold steps.
A short description of data set [5]: Intrinsic clearance in human hepatocytes measured per 10^6 cells. Format: ADME, cell-based, Hepatocyte. The settings on record: read-out: CLH.
Data set [6] is described as follows: Fraction unbound in human plasma at 10 uM by equilibrium dialysis method. Format: ADME, cell-free. The essentials:
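Equilibrium dialysis. Compound at 10 μM in the plasma (donor) chamber against phosphate buffer, rotated at 37 °C for 16 h. Drug in the plasma and buffer samples quantified by LC-MS/MS after methanol protein precipitation with internal standard. Standard curve 10 nM to 10 μM.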
(In equilibrium dialysis free small molecules cross a membrane that holds back macromolecules.)

The subject of another data set is Escherichia coli. The data set is described as follows: Antibacterial activity against Escherichia coli W3110 after 18 to 24 hrs by CLSI broth microdilution method. In kind it is functional.
A further data set relates to Canis familiaris. Put plainly: Volume of distribution in Beagle dog at 10 mg/kg, iv administered as infusion and po. In kind it is ADME, organism-based, Canis lupus familiaris. On the set-up: dose 10 mg/kg, route oral. The settings on record: in vivo. The method, boiled down:
as §1

A further data set relates to Pseudomonas aeruginosa. The data set is described as follows: Antibacterial activity against Pseudomonas aeruginosa PAO1 after 18 to 24 hrs by CLSI broth microdilution method. Format: functional.
A short description of data set [7]: Octanol-phosphate buffer partition coefficient, log D of the compound at pH 7.4 by shake flask method. In kind it is physicochemical. The method, boiled down:
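Shake-flask partition between n-octanol and 10 mM phosphate buffer at pH 7.4. Shaken 1 h at 1200 rpm to reach equilibrium. Phases analysed by LC/UV, with MS for mass confirmation.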

A short description of data set [8]: Inhibition of Escherichia coli DNA topoisomerase 4 subunit ParC/DNA topoisomerase 4 subunit ParE ATPase activity after 24 hrs by malachite green staining-based colorimetric assay.
A short description of data set [9]: Intrinsic clearance in Beagle dog hepatocytes measured per 10^6 cells. To be noted: read-out: CLH. In kind it is ADME, cell-based, Canis lupus familiaris, Hepatocyte.
The nature of data set [10]: Intrinsic clearance in Wistar Han rat hepatocytes measured per 10^6 cells. Format: ADME, cell-based, Hepatocyte. To be noted: read-out: CLH.
Another data set has as its system Rattus norvegicus. The data set is described as follows: Volume of distribution in Wistar Han rat at 10 mg/kg, iv administered as infusion and po. Set-up: dose 10 mg/kg, route oral. The settings on record: in vivo. Format: ADME, organism-based. The method, boiled down: as §1
Data set [11] can be described thus: AUC in Wistar Han rat at 10 mg/kg, iv administered as infusion. Format: ADME, organism-based. Set-up: dose 10 mg/kg, route intravenous. The settings on record: plasma. The essentials: as §1
The next data set has as its system Streptococcus pneumoniae. Put plainly: Antibacterial activity against penicillin-susceptible Streptococcus pneumoniae D39 after 18 to 24 hrs by CLSI broth microdilution method. Format: functional.
Data set [12] has as its target T1, Voltage-gated inwardly rectifying potassium channel KCNH2 (Homo sapiens, UniProt Q12809). The data set is described as follows: Inhibition of human ERG by Ionworks assay. For orientation: Patch clamp records ionic current or voltage across a cell membrane.
Data set [13] concerns the target T1, Voltage-gated inwardly rectifying potassium channel KCNH2. Put plainly: Displacement of [3H]-astemizole from human ERG expressed in HEK293 cells after 60 mins by liquid scintillation counter. Format: cell-based.
The subject of data set [14] is Mus musculus. The data set is described as follows: AUC (infinity) in CD1 mouse infected with methicillin-resistant Staphylococcus aureus ARC 1692 at 40 mg/kg/day, ip. On the set-up: dose 40 mg/kg/day, time infinity, route intraperitoneal. The settings on record: in vivo. Format: ADME, organism-based, Plasma.
In data set [15] the test system is Staphylococcus aureus. Put plainly: Antibacterial activity against methicillin-resistant Staphylococcus aureus ARC 1692 in ABT-treated CD1 mouse neutropenic thigh infection model assessed as reduction in log10 CFU per gram of thigh at 80 mg/kg/day, ip qd starting 2 hrs post-infection measured after 24 hrs. In kind it is functional. The settings on record: route intraperitoneal.

Data set [16] concerns Staphylococcus aureus. Put plainly: Antibacterial activity against community acquired methicillin-resistant Staphylococcus aureus ARC 3189 after 18 to 24 hrs by CLSI broth microdilution method. In kind it is functional. The method, boiled down: (§2)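 CLSI broth microdilution in Mueller Hinton Broth 2. Inocula prepared from blood agar plates grown at 35 °C for 18–24 h. Compound in DMSO, 2% DMSO final, 11 doubling dilutions from 64 to 0.06 μg/mL. Plates read at 620 nm.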

In data set [17] the test system is Staphylococcus aureus. Put plainly: Antibacterial activity against vancomycin-resistant Staphylococcus aureus ARC 3186 after 18 to 24 hrs by CLSI broth microdilution method. Format: functional. The essentials:
as §2

The test system of data set [18] is Mus musculus. The data set is described as follows: AUC (infinity) in CD1 mouse infected with methicillin-resistant Staphylococcus aureus ARC 1692 at 80 mg/kg/day, ip. Format: ADME, organism-based, Plasma. Set-up: dose 80 mg/kg/day, time infinity, route intraperitoneal. The settings on record: in vivo.
Data set [19] deals with Staphylococcus aureus. Put plainly: Antibacterial activity against hospital acquired methicillin-resistant Staphylococcus aureus ARC 1692 after 18 to 24 hrs by CLSI broth microdilution method. In kind it is functional. The method, boiled down: as §2
In data set [20] the test system is Staphylococcus aureus. Put plainly: Antibacterial activity against linezolid-resistant Staphylococcus aureus ARC 3583 after 18 to 24 hrs by CLSI broth microdilution method. Format: functional. The essentials:
as §2

For data set [21], the system named is Staphylococcus aureus. Put plainly: Antibacterial activity against methicillin-resistant Staphylococcus aureus ARC 1692 in ABT-treated CD1 mouse neutropenic thigh infection model assessed as reduction in log10 CFU per gram of thigh at 40 mg/kg/day, ip qd starting 2 hrs post-infection measured after 24 hrs. Format: functional. The settings on record: route intraperitoneal.

Converted amounts (≈) assume the structure as drawn.

T1 sequence (Q12809 whole entry): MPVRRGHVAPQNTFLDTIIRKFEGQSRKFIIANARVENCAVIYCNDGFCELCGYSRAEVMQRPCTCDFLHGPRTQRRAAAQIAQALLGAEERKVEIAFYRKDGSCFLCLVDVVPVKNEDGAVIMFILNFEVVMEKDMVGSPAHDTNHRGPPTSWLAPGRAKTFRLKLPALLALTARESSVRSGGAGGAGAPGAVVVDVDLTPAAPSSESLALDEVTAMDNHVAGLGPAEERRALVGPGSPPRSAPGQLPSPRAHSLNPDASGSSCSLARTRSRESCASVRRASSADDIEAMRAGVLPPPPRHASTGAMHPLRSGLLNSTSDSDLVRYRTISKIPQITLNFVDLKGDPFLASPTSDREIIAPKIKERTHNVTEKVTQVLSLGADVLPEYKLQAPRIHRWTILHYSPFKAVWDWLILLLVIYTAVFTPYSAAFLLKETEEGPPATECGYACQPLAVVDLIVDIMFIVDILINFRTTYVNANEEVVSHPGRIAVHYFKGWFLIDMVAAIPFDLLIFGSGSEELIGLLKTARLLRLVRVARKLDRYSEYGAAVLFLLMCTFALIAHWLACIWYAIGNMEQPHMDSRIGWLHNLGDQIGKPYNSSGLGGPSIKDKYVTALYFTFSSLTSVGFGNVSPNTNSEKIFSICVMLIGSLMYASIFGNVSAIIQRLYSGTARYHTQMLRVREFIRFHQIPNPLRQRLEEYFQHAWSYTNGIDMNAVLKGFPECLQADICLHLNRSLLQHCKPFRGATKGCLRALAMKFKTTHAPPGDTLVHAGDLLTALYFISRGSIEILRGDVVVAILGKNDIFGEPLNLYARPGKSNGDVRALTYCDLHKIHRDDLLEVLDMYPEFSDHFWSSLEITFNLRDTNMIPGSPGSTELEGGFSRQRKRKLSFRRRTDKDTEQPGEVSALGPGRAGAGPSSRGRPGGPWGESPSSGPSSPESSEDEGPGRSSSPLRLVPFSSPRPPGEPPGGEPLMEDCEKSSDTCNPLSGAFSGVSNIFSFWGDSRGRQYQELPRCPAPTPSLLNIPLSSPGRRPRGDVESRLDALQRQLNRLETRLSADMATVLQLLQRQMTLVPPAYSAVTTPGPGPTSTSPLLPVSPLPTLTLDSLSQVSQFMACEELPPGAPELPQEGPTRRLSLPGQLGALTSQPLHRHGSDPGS

By pKa is commonly meant the negative logarithm of the acid dissociation constant. For orientation: half-life means the time in which the quantity being followed falls by half. One may read the MIC as the lowest concentration found to suppress growth. A high value points to weaker potency. The fraction unbound is free concentration divided by total concentration. A high value points to weak binding. One may read the logD as the decadic logarithm of the distribution of all forms, ionised or not, between an organic phase and buffer at a given pH. Read a low logD as lower lipophilicity. Usually IC50 stands for the midpoint of a concentration-inhibition curve. `N#Cc1ccc2ccc(=O)n(CCN3CC[C@@H](NCc4ccc5c(n4)NC(=O)CO5)[C@@H](F)C3)c2c1` came in with a pKa in data set [1] of 7.28. Also, in data set [2], the half-life is 5.4 h. The AUC amounted to 25000 ng·h/mL in data set [3] and 2500 ng·h/mL in [11]. In addition, the minimum inhibitory concentration (MIC) was 0.06 µg/mL (≈ 0.126 µM) in the data set with Staphylococcus aureus [4], 1 µg/mL (≈ 2.1 µM) against Escherichia coli, 8 µg/mL (≈ 16.8 µM) in the data set on Pseudomonas aeruginosa and 0.25 µg/mL (≈ 0.525 µM) in the data set with Streptococcus pneumoniae. The values for the hepatocyte CLint in [5], in [9] and in [10] were 2 µL/min/1e6 cells, 8.6 µL/min/1e6 cells and 14 µL/min/1e6 cells, respectively. The molecule further registered a fraction unbound at 10 µM in [6] of 0.2. The Vd was 1.7 L/kg in the data set with Canis familiaris and 3 L/kg with Rattus norvegicus. Besides, the logD in data set [7] was found to be 0.66. This molecule registered an IC50 in data set [8] of 0.011 µM.

For `N#Cc1ccc2ccc(=O)n(CCN3CC[C@H](NCc4cc5c(cn4)OCCO5)[C@@H](F)C3)c2c1` (single isomer, unassigned; enantiomer B), the pKa in data set [1] is 6.66. The minimum inhibitory concentration (MIC) is 0.13 µg/mL (≈ 0.28 µM) in the data set on Staphylococcus aureus [4], 8 µg/mL (≈ 17.3 µM) against Escherichia coli, over 8 µg/mL in the data set with Pseudomonas aeruginosa and 0.25 µg/mL (≈ 0.539 µM) in the data set on Streptococcus pneumoniae. Moreover, the IC50 in data set [12] is 122 µM; in data set [13], 57 µM; in data set [8] it was 0.016 µM. The fraction unbound at 10 µM in data set [6] worked out at 0.09. The molecule further registered a logD in data set [7] of 1.53.

`C[C@H]1COc2c(N3CCN(C)CC3)c(F)cc3c(=O)c(C(=O)O)cn1c23.C[C@H]1COc2c(N3CCN(C)CC3)c(F)cc3c(=O)c(C(=O)O)cn1c23.O` [LEVOFLOXACIN]: the AUC in the data set with Mus musculus [14] worked out at 4 µg/h/mL; with Mus musculus [18] it was 11 µg/h/mL. Also, the log10cfu with Staphylococcus aureus [15] is on record as 1.4; with Staphylococcus aureus [21] it was 0.3. For the same molecule, the MIC in the data set on Staphylococcus aureus [16] was 8 µg/mL; in the data set with Staphylococcus aureus [17], 16 µg/mL; against Staphylococcus aureus [19], 0.125 µg/mL; against Staphylococcus aureus [20] it was over 16 µg/mL.

With `CC(=O)NC[C@H]1CN(c2ccc(N3CCOCC3)c(F)c2)C(=O)O1` [LINEZOLID], the results for the MIC with Staphylococcus aureus [17] and in the data set on Staphylococcus aureus [20] were 1 µg/mL (≈ 2.96 µM) and 16 µg/mL (≈ 47.4 µM), respectively.
